Test results reported in ChEMBL document CHEMBL1938284, “Synthesis and biological activity of novel organoselenium derivatives targeting multiple kinases and capable of inhibiting cancer progression to metastases” (Eur J Med Chem, 2012).

What was measured:
[1] = molecular target: T1, Inhibitor of nuclear factor kappa-B kinase subunit epsilon (Homo sapiens) (UniProt Q14164); experiment: Inhibition of IKKepsilon at 1 uM
T1 sequence (whole entry): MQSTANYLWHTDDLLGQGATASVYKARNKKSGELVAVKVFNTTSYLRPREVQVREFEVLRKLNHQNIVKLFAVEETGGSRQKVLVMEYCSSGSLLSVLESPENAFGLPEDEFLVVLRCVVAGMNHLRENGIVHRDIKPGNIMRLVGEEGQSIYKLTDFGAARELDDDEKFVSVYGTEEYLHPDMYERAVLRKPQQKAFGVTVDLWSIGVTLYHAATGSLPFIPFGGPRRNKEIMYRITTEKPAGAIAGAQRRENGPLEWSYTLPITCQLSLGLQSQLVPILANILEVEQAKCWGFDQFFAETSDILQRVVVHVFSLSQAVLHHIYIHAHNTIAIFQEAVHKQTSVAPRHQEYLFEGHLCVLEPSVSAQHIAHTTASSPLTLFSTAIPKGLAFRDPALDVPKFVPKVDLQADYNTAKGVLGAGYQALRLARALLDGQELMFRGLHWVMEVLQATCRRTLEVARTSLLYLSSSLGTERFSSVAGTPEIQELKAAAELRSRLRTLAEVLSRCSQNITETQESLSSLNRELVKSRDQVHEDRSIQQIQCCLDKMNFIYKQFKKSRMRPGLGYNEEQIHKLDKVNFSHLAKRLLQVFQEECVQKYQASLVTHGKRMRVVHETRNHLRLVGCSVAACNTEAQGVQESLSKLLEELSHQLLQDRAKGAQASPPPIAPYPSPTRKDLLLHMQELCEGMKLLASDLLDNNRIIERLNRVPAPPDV

[2] = molecular target: Tyrosine-protein kinase Yes (Homo sapiens) (UniProt P07947); experiment: Inhibition of YES1 at 1 uM
Chain of Tyrosine-protein kinase Yes (Homo sapiens) (P07947 2-543 limits assumed): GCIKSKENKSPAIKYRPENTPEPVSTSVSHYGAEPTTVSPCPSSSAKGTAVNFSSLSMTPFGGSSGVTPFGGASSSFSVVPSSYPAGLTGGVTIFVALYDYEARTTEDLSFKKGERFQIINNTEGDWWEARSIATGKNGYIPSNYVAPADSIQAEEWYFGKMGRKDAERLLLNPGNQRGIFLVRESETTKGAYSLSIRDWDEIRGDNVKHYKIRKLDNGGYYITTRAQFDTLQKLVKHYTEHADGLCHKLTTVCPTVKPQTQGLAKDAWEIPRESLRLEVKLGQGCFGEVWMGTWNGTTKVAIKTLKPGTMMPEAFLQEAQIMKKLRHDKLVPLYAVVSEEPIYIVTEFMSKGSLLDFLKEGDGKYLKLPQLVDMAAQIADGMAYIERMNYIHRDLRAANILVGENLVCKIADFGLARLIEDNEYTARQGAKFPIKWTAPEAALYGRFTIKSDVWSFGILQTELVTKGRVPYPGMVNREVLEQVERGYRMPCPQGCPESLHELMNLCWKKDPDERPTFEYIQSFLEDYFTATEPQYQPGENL

[3] = molecular target: RAC-alpha serine/threonine-protein kinase (Homo sapiens, UniProt P31749); experiment: Inhibition of AKT-1 at 1 uM
Chain of RAC-alpha serine/threonine-protein kinase (P31749 whole entry): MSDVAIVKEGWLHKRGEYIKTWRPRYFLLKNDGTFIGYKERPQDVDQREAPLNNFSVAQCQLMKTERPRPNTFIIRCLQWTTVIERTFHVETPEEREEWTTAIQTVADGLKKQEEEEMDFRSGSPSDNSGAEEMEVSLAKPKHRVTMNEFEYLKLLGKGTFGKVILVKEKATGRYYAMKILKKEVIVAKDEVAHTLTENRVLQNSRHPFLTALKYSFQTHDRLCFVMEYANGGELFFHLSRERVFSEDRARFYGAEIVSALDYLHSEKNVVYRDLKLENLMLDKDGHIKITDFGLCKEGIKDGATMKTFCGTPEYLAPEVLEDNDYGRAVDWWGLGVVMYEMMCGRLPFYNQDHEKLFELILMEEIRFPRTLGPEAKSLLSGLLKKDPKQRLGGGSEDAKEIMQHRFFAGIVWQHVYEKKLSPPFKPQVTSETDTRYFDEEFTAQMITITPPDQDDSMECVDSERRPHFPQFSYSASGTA

[4] = molecular target: Receptor tyrosine-protein kinase erbB-2 (Homo sapiens) (UniProt P04626); experiment: Inhibition of HER2 at 1 uM
[5] = molecular target: Tyrosine-protein kinase ABL1 (Homo sapiens) (UniProt P00519); experiment: Inhibition of ABL1 at 1 uM
Chain of Tyrosine-protein kinase ABL1 (Homo sapiens) (P00519 whole entry): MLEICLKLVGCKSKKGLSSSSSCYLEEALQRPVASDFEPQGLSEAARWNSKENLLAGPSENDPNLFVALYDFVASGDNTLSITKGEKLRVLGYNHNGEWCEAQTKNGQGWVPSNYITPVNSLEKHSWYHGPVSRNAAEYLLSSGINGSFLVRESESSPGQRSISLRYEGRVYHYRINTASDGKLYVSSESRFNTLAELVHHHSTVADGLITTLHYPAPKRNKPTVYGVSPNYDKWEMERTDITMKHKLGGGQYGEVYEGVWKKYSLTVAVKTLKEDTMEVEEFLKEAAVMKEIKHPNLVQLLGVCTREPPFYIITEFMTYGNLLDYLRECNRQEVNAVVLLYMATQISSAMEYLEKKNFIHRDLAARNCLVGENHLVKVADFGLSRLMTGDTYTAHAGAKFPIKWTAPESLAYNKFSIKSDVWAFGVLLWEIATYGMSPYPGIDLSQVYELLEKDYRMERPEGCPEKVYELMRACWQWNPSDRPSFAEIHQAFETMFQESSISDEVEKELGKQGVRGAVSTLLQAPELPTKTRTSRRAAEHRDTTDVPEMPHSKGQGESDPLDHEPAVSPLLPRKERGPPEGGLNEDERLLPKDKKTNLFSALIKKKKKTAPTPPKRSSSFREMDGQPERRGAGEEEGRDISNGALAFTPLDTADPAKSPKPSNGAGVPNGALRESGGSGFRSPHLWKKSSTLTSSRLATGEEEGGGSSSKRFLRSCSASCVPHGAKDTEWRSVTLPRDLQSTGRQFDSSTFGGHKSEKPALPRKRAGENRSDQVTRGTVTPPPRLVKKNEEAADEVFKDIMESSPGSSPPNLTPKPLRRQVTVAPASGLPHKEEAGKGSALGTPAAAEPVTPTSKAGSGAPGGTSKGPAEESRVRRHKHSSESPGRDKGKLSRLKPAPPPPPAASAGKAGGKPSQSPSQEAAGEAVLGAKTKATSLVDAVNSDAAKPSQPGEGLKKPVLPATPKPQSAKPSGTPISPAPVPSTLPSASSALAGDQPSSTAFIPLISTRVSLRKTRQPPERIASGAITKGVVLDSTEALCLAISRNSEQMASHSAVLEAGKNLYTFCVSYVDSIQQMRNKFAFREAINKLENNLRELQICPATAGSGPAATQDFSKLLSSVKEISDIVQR

[6] = molecular target: Ribosomal protein S6 kinase alpha-4 (Homo sapiens) (UniProt O75676); experiment: Inhibition of RPS6KA4 at 1 uM
[7] = molecular target: Insulin receptor (Homo sapiens) (UniProt P06213); experiment: Inhibition of INSR at 1 uM
Chain of Insulin receptor (Homo sapiens) (P06213 28-758 limits assumed): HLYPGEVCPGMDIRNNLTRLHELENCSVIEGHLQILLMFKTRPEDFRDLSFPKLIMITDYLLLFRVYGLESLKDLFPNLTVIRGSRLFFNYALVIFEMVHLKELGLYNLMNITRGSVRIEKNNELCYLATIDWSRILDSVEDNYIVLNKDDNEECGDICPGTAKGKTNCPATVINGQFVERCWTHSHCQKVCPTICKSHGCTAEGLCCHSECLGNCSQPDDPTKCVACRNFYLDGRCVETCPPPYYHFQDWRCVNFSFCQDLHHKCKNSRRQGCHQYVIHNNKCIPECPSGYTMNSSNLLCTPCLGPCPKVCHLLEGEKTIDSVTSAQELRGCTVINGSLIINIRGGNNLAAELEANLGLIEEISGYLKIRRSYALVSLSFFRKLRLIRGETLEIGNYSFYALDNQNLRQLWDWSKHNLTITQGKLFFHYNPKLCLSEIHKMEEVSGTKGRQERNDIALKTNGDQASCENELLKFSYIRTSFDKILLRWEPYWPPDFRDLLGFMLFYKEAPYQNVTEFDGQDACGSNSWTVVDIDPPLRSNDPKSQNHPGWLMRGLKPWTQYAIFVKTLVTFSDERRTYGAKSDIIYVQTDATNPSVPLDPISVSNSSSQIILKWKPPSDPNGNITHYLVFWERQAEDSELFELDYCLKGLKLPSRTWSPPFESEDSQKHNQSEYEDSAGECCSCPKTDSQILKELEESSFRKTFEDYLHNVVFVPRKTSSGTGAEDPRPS
Chain of Insulin receptor (Homo sapiens) (P06213 763-1382 limits assumed): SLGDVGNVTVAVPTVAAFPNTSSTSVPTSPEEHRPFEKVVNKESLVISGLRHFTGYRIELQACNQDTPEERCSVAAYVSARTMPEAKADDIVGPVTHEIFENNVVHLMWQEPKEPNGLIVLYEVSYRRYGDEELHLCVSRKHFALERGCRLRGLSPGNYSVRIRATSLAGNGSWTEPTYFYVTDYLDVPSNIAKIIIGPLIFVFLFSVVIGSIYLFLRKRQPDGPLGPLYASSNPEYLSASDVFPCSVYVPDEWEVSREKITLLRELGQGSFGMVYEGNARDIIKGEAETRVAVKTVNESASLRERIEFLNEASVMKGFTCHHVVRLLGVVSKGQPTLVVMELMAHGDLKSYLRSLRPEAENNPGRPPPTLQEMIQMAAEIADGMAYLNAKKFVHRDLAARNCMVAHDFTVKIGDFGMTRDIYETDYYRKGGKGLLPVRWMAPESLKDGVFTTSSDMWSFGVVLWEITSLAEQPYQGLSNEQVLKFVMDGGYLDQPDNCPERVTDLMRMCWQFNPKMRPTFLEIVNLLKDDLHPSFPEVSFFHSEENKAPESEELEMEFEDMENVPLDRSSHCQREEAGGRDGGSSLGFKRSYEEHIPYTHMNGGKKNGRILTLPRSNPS

[8] = molecular target: Protein kinase C alpha type (Homo sapiens, UniProt P17252); experiment: Inhibition of PKCalpha at 1 uM
[9] = molecular target: Aurora kinase B (Homo sapiens) (UniProt Q96GD4); experiment: Inhibition of Aurora B at 1 uM
Chain of Aurora kinase B (Homo sapiens) (Q96GD4 whole entry): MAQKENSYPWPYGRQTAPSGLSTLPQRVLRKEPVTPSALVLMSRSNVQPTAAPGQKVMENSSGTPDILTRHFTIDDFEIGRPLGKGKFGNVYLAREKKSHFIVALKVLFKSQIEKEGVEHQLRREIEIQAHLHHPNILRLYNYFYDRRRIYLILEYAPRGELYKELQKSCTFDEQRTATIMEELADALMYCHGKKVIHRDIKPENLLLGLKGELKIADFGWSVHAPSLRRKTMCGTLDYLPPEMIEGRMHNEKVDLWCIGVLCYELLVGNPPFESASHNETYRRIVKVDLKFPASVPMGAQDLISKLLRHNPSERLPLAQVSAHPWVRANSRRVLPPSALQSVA

[10] = molecular target: T2, Serine/threonine-protein kinase PLK4 (Homo sapiens) (UniProt O00444); experiment: Inhibition of PLK4 at 1 uM
T2 sequence (whole entry): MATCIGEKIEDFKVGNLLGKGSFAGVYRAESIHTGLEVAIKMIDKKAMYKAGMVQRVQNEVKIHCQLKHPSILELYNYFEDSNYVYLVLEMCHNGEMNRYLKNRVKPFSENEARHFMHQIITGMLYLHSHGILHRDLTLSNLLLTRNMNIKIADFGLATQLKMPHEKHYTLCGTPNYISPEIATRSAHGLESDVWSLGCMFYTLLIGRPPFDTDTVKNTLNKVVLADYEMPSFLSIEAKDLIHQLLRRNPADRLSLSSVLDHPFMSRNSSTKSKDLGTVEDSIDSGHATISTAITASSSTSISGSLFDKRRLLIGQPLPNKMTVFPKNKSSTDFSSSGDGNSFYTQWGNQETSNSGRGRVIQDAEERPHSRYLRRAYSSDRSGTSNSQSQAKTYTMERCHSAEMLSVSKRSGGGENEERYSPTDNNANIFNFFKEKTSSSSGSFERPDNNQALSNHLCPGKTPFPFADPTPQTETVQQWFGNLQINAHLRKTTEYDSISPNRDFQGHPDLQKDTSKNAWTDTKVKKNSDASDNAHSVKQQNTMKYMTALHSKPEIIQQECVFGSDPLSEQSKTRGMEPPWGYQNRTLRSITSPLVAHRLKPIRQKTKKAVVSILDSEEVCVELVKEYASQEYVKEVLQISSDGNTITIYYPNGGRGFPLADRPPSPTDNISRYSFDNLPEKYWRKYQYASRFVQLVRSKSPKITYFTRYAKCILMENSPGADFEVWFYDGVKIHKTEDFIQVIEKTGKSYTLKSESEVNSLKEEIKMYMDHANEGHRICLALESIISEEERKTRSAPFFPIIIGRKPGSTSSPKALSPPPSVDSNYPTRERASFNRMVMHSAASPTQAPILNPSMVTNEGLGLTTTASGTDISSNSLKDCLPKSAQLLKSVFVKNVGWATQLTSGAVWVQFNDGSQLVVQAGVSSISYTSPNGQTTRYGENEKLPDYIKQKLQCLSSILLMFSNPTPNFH

[11] = molecular target: T3, Mitogen-activated protein kinase 12 (Homo sapiens) (UniProt P53778); experiment: Inhibition of p38-gamma at 1 uM
T3 sequence (whole entry): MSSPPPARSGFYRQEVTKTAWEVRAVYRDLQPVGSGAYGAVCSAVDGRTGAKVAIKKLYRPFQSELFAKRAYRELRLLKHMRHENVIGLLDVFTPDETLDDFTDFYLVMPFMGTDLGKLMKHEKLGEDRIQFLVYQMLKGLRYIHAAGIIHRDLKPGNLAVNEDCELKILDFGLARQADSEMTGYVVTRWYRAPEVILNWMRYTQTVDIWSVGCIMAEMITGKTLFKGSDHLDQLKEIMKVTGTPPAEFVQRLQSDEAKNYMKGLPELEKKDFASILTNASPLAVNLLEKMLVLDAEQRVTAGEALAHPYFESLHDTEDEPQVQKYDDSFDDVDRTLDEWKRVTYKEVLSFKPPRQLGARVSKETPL

[12] = […] in human MDA231 cells assessed as inhibition of cell migration at 10 uM after 12 to 24 hrs by wound healing migration assay relative to control; assay type: functional; settings: MDA-MB-231
How it was run: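 MDA-231 cells grown on coverslips for 24 h, wounded by scraping with a micropipette tip, washed, then incubated in fresh medium at 37 °C with or without compound (10 μM final). Wound areas photographed at 12 and 24 h, remaining area measured, DMSO control set to 0% inhibition. Mean ± SD of five independent experiments.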

Row | Compound | inhibition [1] [%] | inhibition [2] [%] | inhibition [3] [%] | inhibition [4] [%] | inhibition [5] [%] | inhibition [6] [%] | inhibition [7] [%] | inhibition [8] [%] | inhibition [9] [%] | inhibition [10] [%] | inhibition [11] [%] | inhibition at 10 µM [12] [%]
1 | CC(=O)OC[C@H]1O[C@@H](NC(=O)CCCn2[se]c3ccccc3c2=O)[C@H](OC(C)=O)[C@@H](OC(C)=O)[C@@H]1OC(C)=O | 0 | 0 | 67 | 0 | 0 | 0 | 0 | 77 | 0 | 0 | 0 | 50
2 | O=c1c2ccccc2[se]n1-c1ccccc1 [EBSELEN] | 0 | 0 | 22 | 0 | 0 | 0 | 0 | 25 | 0 | 0 | 0 | –
3 | O=C(CCCn1[se]c2ccccc2c1=O)N[C@@H]1O[C@H](CO)[C@@H](O)[C@H](O)[C@H]1O | 0 | 0 | 60 | 0 | 0 | 0 | 0 | 74 | 0 | 0 | 0 | 50
4 | CC(=O)OC[C@H]1O[C@@H](O[C@H]2[C@H](OC(C)=O)[C@@H](OC(C)=O)[C@H](n3[se]c4ccccc4c3=O)O[C@@H]2COC(C)=O)[C@H](OC(C)=O)[C@@H](OC(C)=O)[C@H]1OC(C)=O | 0 | 0 | 63 | 0 | 0 | 0 | 0 | 95 | 0 | 0 | 0 | 50
